Assay results reported in ChEMBL document CHEMBL3779798, “Novel seleno- and thio-urea derivatives with potent in vitro activities against several cancer cell lines” (Eur J Med Chem, 2016).

Columns and labels:
Type in all cases: functional, cell-based
[1] = Anticancer activity against human DU145 cells assessed as inhibition of cell growth after 72 hrs by MTT assay; conditions: DU-145, 72 h
Summary of the method: (§1)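 MTT assay at 3,000 cells/well. Cells treated with DMSO or seven concentrations from 0.5 to 50 µM for 24, 48 or 72 h. MTT added 3 h before the end point; formazan dissolved in DMSO and read at 570 and 630 nm. IC50 is the concentration giving 50% growth inhibition. Media: PANC-1, BxPC3 and 1205Lu in DMEM; DU145 and A549 in RPMI 1640; HT29, HCT116 and RKO in McCoy's 5A, all with 10% FBS and pen/strep, at 37 °C and 5% CO2.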

[2] = Anticancer activity against human BxPC3 cells assessed as inhibition of cell growth after 48 hrs by MTT assay; conditions: BXPC-3, 48 h; summary of the method: as §1
[3] = Anticancer activity against human PANC1 cells assessed as inhibition of cell growth after 72 hrs by MTT assay; conditions: PANC-1, 72 h; summary of the method: as §1
[4] = Anticancer activity against human DU145 cells assessed as inhibition of cell growth after 24 hrs by MTT assay; conditions: DU-145, 24 h; summary of the method: as §1
[5] = Anticancer activity against human BxPC3 cells assessed as inhibition of cell growth after 72 hrs by MTT assay; conditions: BXPC-3, 72 h; summary of the method: as §1
[6] = Anticancer activity against human DU145 cells assessed as inhibition of cell growth after 48 hrs by MTT assay; conditions: DU-145, 48 h; summary of the method: as §1
A549 [7] = experiment: Anticancer activity against human A549 cells assessed as inhibition of cell growth after 48 hrs by MTT assay; conditions: A549, 48 h; summary of the method: as §1
A549 [8] = experiment: Anticancer activity against human A549 cells assessed as inhibition of cell growth after 24 hrs by MTT assay; conditions: A549, 24 h; summary of the method: as §1
[9] = Anticancer activity against human 1205 Lu cells assessed as inhibition of cell growth after 72 hrs by MTT assay; summary of the method: as §1
[10] = Anticancer activity against human BxPC3 cells assessed as inhibition of cell growth after 24 hrs by MTT assay; conditions: BXPC-3, 24 h; summary of the method: as §1
[11] = Anticancer activity against human HCT116 cells assessed as inhibition of cell growth after 24 hrs by MTT assay; conditions: HCT-116, 24 h; summary of the method: as §1
A549 [12] = experiment: Anticancer activity against human A549 cells assessed as inhibition of cell growth after 72 hrs by MTT assay; conditions: A549, 72 h; summary of the method: as §1
[13] = Anticancer activity against human PANC1 cells assessed as inhibition of cell growth after 24 hrs by MTT assay; conditions: PANC-1, 24 h; summary of the method: as §1
[14] = Anticancer activity against human HCT116 cells assessed as inhibition of cell growth after 48 hrs by MTT assay; conditions: HCT-116, 48 h; summary of the method: as §1
[15] = Anticancer activity against human 1205 Lu cells assessed as inhibition of cell growth after 24 hrs by MTT assay; summary of the method: as §1
[16] = Anticancer activity against human HCT116 cells assessed as inhibition of cell growth after 72 hrs by MTT assay; conditions: HCT-116, 72 h; summary of the method: as §1
[17] = Anticancer activity against human 1205 Lu cells assessed as inhibition of cell growth after 48 hrs by MTT assay; summary of the method: as §1
[18] = Anticancer activity against human PANC1 cells assessed as inhibition of cell growth after 48 hrs by MTT assay; conditions: PANC-1, 48 h; summary of the method: as §1

Structure (SMILES) | IC50 [1] | IC50 [2] | IC50 [3] | IC50 [4] | IC50 [5] | IC50 [6] | IC50 (A549 [7]) | IC50 (A549 [8]) | IC50 [9] | IC50 [10] | IC50 [11] | IC50 (A549 [12]) | IC50 [13] | IC50 [14] | IC50 [15] | IC50 [16] | IC50 [17] | IC50 [18]
N=C(N)SCc1ccc(-n2cccc2)cc1 | 31.7 µM | > 50 µM | 40.6 µM | > 50 µM | 24.6 µM | > 50 µM | > 50 µM | > 50 µM | > 50 µM | > 50 µM | > 50 µM | > 50 µM | > 50 µM | > 50 µM | > 50 µM | 31.5 µM | > 50 µM | > 50 µM
N=C(N)SCc1cc2c(cc1Br)OCO2 | > 50 µM | > 50 µM | 34.3 µM | > 50 µM | 44.3 µM | > 50 µM | > 50 µM | > 50 µM | > 50 µM | > 50 µM | > 50 µM | > 50 µM | > 50 µM | 34.8 µM | > 50 µM | 22.1 µM | > 50 µM | 40.5 µM
N=C(N)[Se]Cc1cc2c(cc1Br)OCO2 | > 50 µM | > 50 µM | 16.5 µM | > 50 µM | 36.9 µM | > 50 µM | > 50 µM | > 50 µM | 21.8 µM | > 50 µM | > 50 µM | 36.3 µM | > 50 µM | 31.8 µM | > 50 µM | 23.9 µM | > 50 µM | 24.7 µM
N=C(N)[Se]Cc1c2ccccc2nc2ccccc12 | 12.9 µM | 10.5 µM | 9.8 µM | 31.8 µM | 8.2 µM | 14.9 µM | 14.9 µM | 34.4 µM | 11.6 µM | 20.4 µM | 31.8 µM | 6.2 µM | 12.1 µM | 16.7 µM | 13 µM | 14.4 µM | 16.7 µM | 11.6 µM
Cc1noc(C)c1CSC(=N)N | > 50 µM | > 50 µM | > 50 µM | > 50 µM | 47.2 µM | > 50 µM | > 50 µM | > 50 µM | > 50 µM | > 50 µM | > 50 µM | > 50 µM | > 50 µM | > 50 µM | > 50 µM | > 50 µM | > 50 µM | > 50 µM
N=C(N)[Se]Cc1ccc2ccccc2n1 | 7.3 µM | 17 µM | 9.6 µM | 19.6 µM | 7.8 µM | 11.6 µM | 15.1 µM | 39.6 µM | 7.1 µM | 36.6 µM | 29.7 µM | 8.1 µM | 18 µM | 19.6 µM | 14.4 µM | 10.6 µM | 9.9 µM | 15.9 µM
N=C(N)SCc1ccc([N+](=O)[O-])o1 | > 50 µM | > 50 µM | > 50 µM | > 50 µM | > 50 µM | > 50 µM | > 50 µM | > 50 µM | > 50 µM | > 50 µM | > 50 µM | > 50 µM | > 50 µM | 30.8 µM | > 50 µM | 7 µM | > 50 µM | > 50 µM
COc1cc2oc(=O)cc(C[Se]C(=N)N)c2cc1OC | 6.8 µM | > 50 µM | 10 µM | 11.4 µM | 6.6 µM | 8.4 µM | 5.2 µM | 15.7 µM | 1.9 µM | > 50 µM | 26.7 µM | 4.5 µM | 20.6 µM | 8.9 µM | 21 µM | 6.6 µM | 4.4 µM | 19.4 µM
